How the values were obtained:
Aspc‐1 cells [1] = experiment: Annexin V/PI apoptosis assay; format: cell-based, human; settings: 24 hours
Outline: (§1)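 Cells were treated with a range of concentrations for 24 hours, washed with PBS, then stained with annexin V‑FITC and propidium iodide for 15 minutes in the dark. […] Early (annexin V) and late (PI) apoptotic cells are reported as percentages, mean of n = 3 with SD.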

Bxpc‐3 cells [2] = experiment: Annexin V/PI apoptosis assay; format: cell-based, human; settings: 24 hours
Outline: as §1

Src [3] = target: Src (Homo sapiens, UniProt P12931); format: cell-based; settings: 10 PDAC cell lines; 12 hours; western blot
Sequence of Src (Homo sapiens, UniProt P12931) (P12931 whole entry): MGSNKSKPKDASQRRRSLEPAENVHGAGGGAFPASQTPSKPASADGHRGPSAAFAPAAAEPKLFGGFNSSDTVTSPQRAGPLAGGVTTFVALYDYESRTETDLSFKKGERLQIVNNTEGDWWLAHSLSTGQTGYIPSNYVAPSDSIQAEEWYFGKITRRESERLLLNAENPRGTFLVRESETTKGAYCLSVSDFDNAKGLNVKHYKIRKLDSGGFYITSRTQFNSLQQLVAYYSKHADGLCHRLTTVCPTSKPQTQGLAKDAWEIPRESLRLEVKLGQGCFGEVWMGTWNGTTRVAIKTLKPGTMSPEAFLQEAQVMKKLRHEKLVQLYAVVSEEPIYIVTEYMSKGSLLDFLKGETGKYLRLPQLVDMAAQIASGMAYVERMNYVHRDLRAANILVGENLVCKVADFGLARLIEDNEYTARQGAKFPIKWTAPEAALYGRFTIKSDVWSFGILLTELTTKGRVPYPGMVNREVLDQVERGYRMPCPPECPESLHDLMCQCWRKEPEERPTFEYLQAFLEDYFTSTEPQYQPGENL

FOSL1 [4] = experiment: Western blot, FOSL1 expression in intact cells; format: cell-based, human; settings: 10 PDAC cell lines, 12 hours
Aspc‐1 xenograft = experiment: Subcutaneous xenograft model; format: in vivo, NOD‐SCID mice; settings: Aspc‐1 model; LY‐1816 20 or 40 mg/kg/d p.o.; dasatinib 40 mg/kg/d p.o.; gemcitabine 80 mg/kg once a week
Outline: (§2)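 Female NOD‑SCID mice bearing s.c. right‑flank tumors (5 × 10⁶–1 × 10⁷ cells injected) were randomized at 100–200 mm³ (6–7 per group). They received test compound in 25% PEG400/5% DMSO/water by oral gavage once daily for 18 days, or vehicle. Tumors were measured by caliper every 3 days, with volume = length × width² × 0.5.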

Bxpc‐3 xenograft = experiment: Subcutaneous xenograft model; format: in vivo, NOD‐SCID mice; settings: Bxpc‐3 model; LY‐1816 20 or 40 mg/kg/d p.o.; dasatinib 40 mg/kg/d p.o.; gemcitabine 80 mg/kg once a week
Outline: as §2

Src [5] = experiment: Immunohistochemistry of xenograft tumor tissues; format: in vivo, NOD‐SCID mice; settings: Aspc‐1 and Bxpc‐3 models; LY‐1816 and dasatinib 40 mg/kg/d p.o., gemcitabine 80 mg/kg/wk; IHC
STAT3 [6] = experiment: Immunohistochemistry of xenograft tumor tissues; format: in vivo, NOD‐SCID mice; settings: Aspc‐1 and Bxpc‐3 models; LY‐1816 and dasatinib 40 mg/kg/d p.o., gemcitabine 80 mg/kg/wk; IHC
Outline: (§3)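 Six-week-old female NOD-SCID mice received 5 × 10⁶ to 1 × 10⁷ cells s.c. in the right flank. Treatment began at about 200 mm³. Test compound (40 mg/kg/d) was given once daily by oral gavage in 25% PEG400 plus 5% DMSO in water. Tumors were resected at the end of dosing. Frozen sections were immunostained and imaged by light microscopy.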

FOSL1 [7] = experiment: Immunohistochemistry of xenograft tumor tissues; format: in vivo, NOD‐SCID mice; settings: Aspc‐1 and Bxpc‐3 models; LY‐1816 and dasatinib 40 mg/kg/d p.o., gemcitabine 80 mg/kg/wk; IHC
Outline: as §3

cleaved caspase‐3 = experiment: Immunohistochemistry of xenograft tumor tissues; format: in vivo, NOD‐SCID mice; settings: xenograft models; LY‐1816 40 mg/kg/d p.o., gemcitabine 80 mg/kg/wk; IHC
Outline: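 Aspc‑1 or Bxpc‑3 s.c. tumors in NOD‑SCID mice were dosed p.o. daily from about 200 mm³, with vehicle controls. At study end, tumors were resected. Frozen sections were immunostained and imaged by light microscopy, and cleaved caspase‑3‑positive cells were counted.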

Aspc‐1 cells [8] = experiment: Wound healing assay; format: cell-based, human; settings: 18 hours
Bxpc‐3 cells [9] = experiment: Wound healing assay; format: cell-based, human; settings: 18 hours
Aspc‐1 cells [10] = experiment: Transwell invasion assay; format: cell-based, human
Outline: (§4)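 Inserts were precoated with polymerized collagen type I. Cells were seeded on the insert bottom in serum‑free medium with serial dilutions of test compound or vehicle, with 10% FBS medium in the lower chamber. After one day, cells were stained with calcein‑AM and optical sections taken at 10‑μm intervals. Invasion was scored as cells moving >20 μm into collagen; n = 3, mean with SD.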

Bxpc‐3 cells [11] = experiment: Transwell invasion assay; format: cell-based, human
Outline: as §4

STAT3 [12] = experiment: Western blot, STAT3 phosphorylation; format: cell-based, human; settings: Aspc‐1 and Bxpc‐3 cells, 12 hours
Outline: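 Aspc-1 and Bxpc-3 cells were grown overnight in complete medium and treated with test compound for 12 h. Cells were lysed in RIPA buffer and protein was quantified. Lysates were run on SDS-PAGE and transferred to PVDF, then blocked 2 h in TBS-T with 5% non-fat milk. Blots were probed for pAKT Ser473, pERK Thr202/Tyr204, pSTAT3 Tyr705, the matching total proteins and β-actin. Detection was by enhanced chemiluminescence.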

Row | SMILES | apoptosis (annexin V and PI‐positive populations) (Aspc‐1 cells [1]) | apoptosis (annexin V and PI‐positive populations) (Bxpc‐3 cells [2]) | phosphorylation of Src (Src [3]) | FOSL1 expression (FOSL1 [4]) | antitumor activity (Aspc‐1 xenograft) | antitumor activity (Bxpc‐3 xenograft) | phosphorylation of Src in tumor tissues (Src [5]) | phosphorylation of STAT3 in tumor tissues (STAT3 [6]) | expression of FOSL1 in tumor tissues (FOSL1 [7]) | cleaved caspase‐3 stain in tumor tissues (cleaved caspase‐3) | cell migration (Aspc‐1 cells [8]) | cell migration (Bxpc‐3 cells [9]) | cell invasion (Aspc‐1 cells [10]) | cell invasion (Bxpc‐3 cells [11]) | phosphorylation of STAT3 (STAT3 [12])
1 | Nc1ccn([C@@H]2O[C@H](CO)[C@@H](O)C2(F)F)c(=O)n1 [gemcitabine, reference compound] | also could induce apoptosis | also could induce apoptosis | little inhibitory effect against Src and FOSL1 expression | little inhibitory effect against Src and FOSL1 expression | also showed antitumor activities | also showed antitumor activities | did not evidently inhibit the activities of Src or STAT3, nor FOSL1 expression | did not evidently inhibit the activities of Src or STAT3, nor FOSL1 expression | did not evidently inhibit the activities of Src or STAT3, nor FOSL1 expression | increase in the number of cleaved caspase‐3‐positive cells | very weak activity in blocking cell migration | very weak activity in blocking cell migration | poor ability to block cell invasion | poor ability to block cell invasion | 
2 | Cc1nc(Nc2ncc(C(=O)Nc3c(C)cccc3Cl)s2)cc(N2CCN(CCO)CC2)n1 [dasatinib] | also could induce apoptosis | also could induce apoptosis |  | slight influence on FOSL1 expression | also showed antitumor activities | also showed antitumor activities |  | very weak or no influence on the phosphorylation of STAT3 or the expression of FOSL1 | very weak or no influence on the phosphorylation of STAT3 or the expression of FOSL1 |  |  |  | poor ability to block cell invasion | poor ability to block cell invasion | very weak or no impact on the phosphorylation of STAT3
